The subject of test [1] is Canis familiaris. Kind of test: Effect on arterial blood pressure (MAP) in anesthetized open-chest dogs at 1.875 mg/kg intravenous dose. The class given is functional, Canis lupus familiaris. The method, boiled down:
(§1)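 Pentobarbital-anesthetized (45 mg/kg i.p.), ventilated mongrel dogs, open chest. MAP came from a femoral artery cannula, HR from a cardiotachometer triggered by the pressure pulse, and CF from a right-ventricle strain gauge. Compound in 10% DMF/saline or as the HCl salt in saline was infused iv in 3–4 stepwise rising doses, each over 5 min. Responses are % change from predrug control at the maximum dose given.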

In test [2] the test system is Canis familiaris. Nature of the test: Effect on heart rate (HR) in anesthetized open-chest dogs at 1.875 mg/kg intravenous dose. In kind it is functional, Canis lupus familiaris. In outline: as §1
The test system of test [3] is Canis familiaris. Kind of test: 50% increase in myocardial contractile force (CF) above control in anesthetized open-chest dogs at 1.875 mg/kg intravenous dose. In kind it is functional. The note with it: Canis lupus familiaris, Myocardium. The method, boiled down: (§2)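 Anesthetized (pentobarbital 45 mg/kg i.p.), artificially respired mongrel dogs with right thoracotomy. Contractile force was read by a strain gauge on the right ventricle. Compound was given in 10% DMF in saline, or as the HCl salt in saline, by femoral vein infusion in 3–4 stepwise increasing doses, each over 5 min. ED50 (mg/kg iv) is the dose giving a 50% CF rise over control, taken from 3–4 point dose–response curves by graphic estimation (n = 1, 2 dogs) or linear regression (n ≥ 3).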

In test [4] the test system is Canis familiaris. Nature of the test: Effect on myocardial contractile force (CF) in anesthetized open-chest dogs at 1.875 mg/kg intravenous dose. In kind it is functional, Canis lupus familiaris, Myocardium. In outline:
as §1

Test [5] deals with Phosphodiesterase 3 (Canis familiaris). Nature of the test: Inhibition of canine cardiac fraction III cAMP phosphodiesterase (PDE 3) at 1.875 mg/kg intravenous dose.
Test [6] has as its system Canis familiaris. Kind of test: Effect on arterial blood pressure (MAP) in anesthetized open-chest dogs at 8.75 mg/kg intravenous dose. In kind it is functional, Canis lupus familiaris. In outline:
as §1

For test [7], the system named is Canis familiaris. Kind of test: Effect on heart rate (HR) in anesthetized open-chest dogs at 8.75 mg/kg intravenous dose. In kind it is functional, Canis lupus familiaris. In outline: as §1
Test [8] relates to Canis familiaris. Kind of test: Effect on myocardial contractile force (CF) in anesthetized open-chest dogs at 8.75 mg/kg intravenous dose. In kind it is functional, Canis lupus familiaris, Myocardium. In outline: as §1
In test [9] the test system is Canis familiaris. Kind of test: Effect that produces a 50% increase in myocardial contractile force (CF) above control in anesthetized open-chest dogs at 8.75 mg/kg intravenous dose. In kind it is functional. Particulars: Canis lupus familiaris, Myocardium. In outline: as §2
Test [10] has as its target Phosphodiesterase 3 (Canis familiaris). Kind of test: Inhibitory activity against canine cardiac fraction III cyclic AMP phosphodiesterase (PDE III).
In test [11] the test system is Canis familiaris. Kind of test: Effect on heart rate (HR) in anesthetized open-chest dogs at 3.75 mg/kg intravenous dose. The class given is functional, Canis lupus familiaris. In outline:
as §1

The subject of test [12] is Canis familiaris. Kind of test: 50% increase in myocardial contractile force (CF) above control in anesthetized open-chest dogs at 3.75 mg/kg intravenous dose. Particulars: Canis lupus familiaris, Myocardium. The class given is functional. The method, boiled down: as §2
Test [13] deals with Canis familiaris. Nature of the test: Effect on myocardial contractile force (CF) in anesthetized open-chest dogs at 3.75 mg/kg intravenous dose. In kind it is functional, Canis lupus familiaris, Myocardium. The method, boiled down:
as §1

For test [14], the system named is Canis familiaris. Nature of the test: Effect on arterial blood pressure (MAP) in anesthetized open-chest dogs at 3.75 mg/kg intravenous dose. In kind it is functional, Canis lupus familiaris. The method, boiled down:
as §1

For test [15], the system named is Canis familiaris. Nature of the test: Effect on arterial blood pressure (MAP) in anesthetized open-chest dogs at 0.875 mg/kg intravenous dose. In kind it is functional, Canis lupus familiaris. In outline:
as §1

The subject of test [16] is Canis familiaris. Kind of test: Effect on heart rate (HR) in anesthetized open-chest dogs at 0.875 mg/kg intravenous dose. In kind it is functional, Canis lupus familiaris. In outline:
as §1

The test system of test [17] is Canis familiaris. Kind of test: 50% increase in myocardial contractile force (CF) above control in anesthetized open-chest dogs at 0.875 mg/kg intravenous dose. In kind it is functional. The note with it: Canis lupus familiaris, Myocardium. The method, boiled down: as §2
The test system of test [18] is Canis familiaris. Nature of the test: Effect on myocardial contractile force (CF) in anesthetized open-chest dogs at 0.875 mg/kg intravenous dose. In kind it is functional, Canis lupus familiaris, Myocardium. The method, boiled down: as §1
The target of test [19] is Phosphodiesterase 3 (Canis familiaris). Kind of test: Inhibition of canine cardiac fraction III cAMP phosphodiesterase (PDE 3) at 0.875 mg/kg intravenous dose.

In general, ED50 refers to the dose at which the effect has come halfway, by size or by number of responders. Read a high ED50 as a need for a large dose. What is called IC50 is the concentration that gives 50% inhibition.

For `Cc1nc(O)nc2ccc(N3CCN(C)CC3)cc12`, the results for the Change in [1], in [2] and in test [4] were 0%, 6% and 10%, respectively. The ED50 in test [3] is more than 1.87 mg/kg. Moreover, in [5], the IC50 stood at 300 µM.

For `COc1cc2nc(O)nc(C(F)(F)F)c2cc1OC`, the results for the Change in test [6], in [7] and in test [8] were -15%, 0% and 23%, respectively. The same compound came in with an ED50 in test [9] of more than 8.75 mg/kg. In test [10], this compound displayed an IC50 of 100 µM.

As to `COc1cc2nc(O)nc(C3CCCC3)c2cc1OC`, the Change in test [6] is recorded as -19%; in test [7], 11%; in test [8], 71%. Besides, the ED50 in test [9] was more than 8.75 mg/kg. This compound also showed an IC50 in [10] of 22 µM.

On to `COc1ccc2nc(O)nc(C)c2c1`, for which the Change in test [11] is 18%; in [13] it was 111%; in test [14], -10%. This compound also registered an ED50 in test [12] of 1.32 mg/kg.

On to `COc1cc2nc(O)nc(C(C)C)c2cc1OC`, for which the Change was -27% in [6], 21% in test [7] and 112% in test [8]. The ED50 in test [9] was 1.39 mg/kg. The same compound returned an IC50 in [10] of 43 µM.

On to `Cc1nc(O)nc2ccc3c(c12)OCO3`, for which the results for the Change in test [1], in test [2] and in [4] were -14%, 13% and 71%, respectively. Moreover, the ED50 in [3] came out at 0.69 mg/kg.

With `COc1ccc2[nH]c(=O)nc(C)c2c1OC` [BEMARINONE], the Change in test [15] is listed as -16%; in test [16] it was 20%; in test [18] it was 114%. In test [17], this compound had an ED50 of 0.23 mg/kg. Moreover, the half-inhibitory concentration (IC50) in test [19] was determined as 17 µM.

For the compound `CCc1nc(O)nc2cc(OC)c(OC)cc12`, the Change was -28% in [6], 13% in test [7] and 82% in test [8]. It took a dose of 3.4 mg/kg to reach the 50% effect level in test [9] (ED50).

For the compound `COc1cc(OC)c2nc(O)nc(C)c2c1`, the Change was -6% in [6], 13% in test [7] and 60% in test [8]. Besides, the 50% effect level in test [9] (ED50) was put at a dose of 7.45 mg/kg. In test [10], this compound registered a half-inhibitory concentration (IC50) of 190 µM.

In the case of `COc1cc2nc(O)nc(-c3ccccc3)c2cc1OC`, the Change is -25% in test [6], 7% in [7] and 106% in test [8]. This compound also yielded an ED50 in test [9] of 4.1 mg/kg. In [10], this compound returned an IC50 of 14 µM.

Turning to `Cc1nc(O)nc2ccc(N3CCCCC3)cc12`, the Change in test [11] is on record as 35%; in test [13], 116%; in test [14] it was -21%. Moreover, in test [12], the ED50 is 1.13 mg/kg.

In the case of `COc1cc2nc(O)nc(Cc3ccccc3)c2cc1OC`, the Change in [1] worked out at 30%; in test [2] it was 3%; in test [4], 33%. Further, the ED50 in test [3] was more than 1.87 mg/kg. Moreover, the IC50 in [5] was determined as 13 µM.

`COc1cc2c(C)nc(O)nc2c(OC)c1OC`: the figures for the Change in [1], in test [2] and in [4] were -4%, 3% and 10%, respectively. Also, the ED50 in test [3] was more than 1.87 mg/kg.

Consider `Cc1nc(O)nc2cc3c(cc12)OCO3`, for which the Change is listed as 1% in [6], 10% in test [7] and 66% in test [8]. In addition, it took a dose of 5.65 mg/kg to reach the 50% effect level in test [9] (ED50).

As for `COc1cc2nc(O)nc(C)c2c(OC)c1OC`, the values for the Change in test [1], in test [2] and in test [4] were -9%, 0% and 11%, respectively. Also, the ED50 in test [3] is more than 1.87 mg/kg.

Consider `Br.Cc1nc(O)nc2ccc(O)c(O)c12`, for which the Change in test [6] is 8%; in test [7], 0%; in test [8], 39%. The compound further showed an ED50 in [9] of more than 8.75 mg/kg. Moreover, the IC50 in [10] worked out at 18 µM.

For `COc1ccc2nc(O)ncc2c1OC`, the Change is reported as -9% in [1], 10% in [2] and 101% in test [4]. For the same compound, the ED50 in test [3] turned out to be 1.64 mg/kg.

Take `Cc1nc(O)nc2ccc(N(C)C)cc12`: the Change in [6] is reported as -23%; in test [7], 23%; in test [8], 90%. For the same compound, the ED50 in test [9] was 1.2 mg/kg. Besides, in [10], the IC50 worked out at 38 µM.

Consider `Nc1cc(-c2ccncc2)c[nH]c1=O` [INAMRINONE], for which the Change in test [1] is -10%; in test [2], 12%; in test [4], 134%. The same compound had an ED50 in test [3] of 0.38 mg/kg.

Take `COc1ccc2c(c(C)nc(=O)n2C)c1OC`: the Change in test [1] stood at 6%; in [2], 5%; in test [4] it was 31%. Moreover, in test [3], the ED50 is more than 1.87 mg/kg.

Regarding `Cc1nc(O)nc2ccccc12`, the Change in test [6] is reported as -8%; in test [7], 16%; in [8], 93%. This compound also had an ED50 in test [9] of 3.45 mg/kg. In [10], this compound showed an IC50 of 138 µM.

`Cc1nc(O)nc2ccc(N3CCOCC3)cc12`: the Change in [15] is on record as -10%; in test [16], 13%; in test [18] it was 59%. In test [17], this compound displayed an ED50 of 0.7 mg/kg.

On to `COc1ccc(OC)c2c(C)nc(O)nc12`, for which the figures for the Change in test [6], in test [7] and in test [8] were -6%, 13% and 54%, respectively. The compound also displayed an IC50 in [10] of 129 µM.

Regarding `Cc1nc(O)nc2cc(Cl)c(Cl)cc12`, the results for the Change in [6], in [7] and in test [8] were 1%, 2% and 10%, respectively. The same compound had an ED50 in test [9] of more than 8.75 mg/kg.

With `COc1cc2nc(O)nc(C)c2cc1OC`, the Change in test [6] is listed as -35%; in test [7] it was 19%; in test [8] it was 90%. In [9], this compound showed an ED50 of 2.42 mg/kg. The compound further showed an IC50 in test [10] of 100 µM.

Take `Cc1nc(O)nc2ccc(Cl)cc12`: the Change in test [6] was -21%; in test [7], 33%; in test [8] it was 85%. Further, the ED50 in test [9] was 1.8 mg/kg.

In the case of `COc1cc(OC)c2c(C)nc(O)nc2c1`, the Change is recorded as -40% in test [6], 25% in test [7] and 97% in [8]. In test [9], this compound had an ED50 of 2.08 mg/kg. This compound also yielded an IC50 in test [10] of 25 µM.

Consider `CCc1nc(O)nc2ccc(OC)c(OC)c12`, for which the results for the Change in test [1], in test [2] and in [4] were 9%, 20% and 112%, respectively. Also, the ED50 in test [3] was determined as 0.51 mg/kg. Also, the IC50 in test [5] is 18 µM.

For the origin of these results see ChEMBL document CHEMBL1123810, “Synthesis and cardiotonic activity of a series of substituted 4-alkyl-2(1H)-quinazolinones” (J Med Chem, 1987).
